In brackets after ≈: the same amount, converted by molar mass.
Columns and labels:
[1] = molecular target: T1, Prostaglandin D2 receptor 2 (Homo sapiens, UniProt Q9Y5Y4); test: Displacement of [3H]-PGD2 from human CRTh2 receptor expressed in HEK293 cells; assay type: cell-based
T1 sequence (Q9Y5Y4 whole entry): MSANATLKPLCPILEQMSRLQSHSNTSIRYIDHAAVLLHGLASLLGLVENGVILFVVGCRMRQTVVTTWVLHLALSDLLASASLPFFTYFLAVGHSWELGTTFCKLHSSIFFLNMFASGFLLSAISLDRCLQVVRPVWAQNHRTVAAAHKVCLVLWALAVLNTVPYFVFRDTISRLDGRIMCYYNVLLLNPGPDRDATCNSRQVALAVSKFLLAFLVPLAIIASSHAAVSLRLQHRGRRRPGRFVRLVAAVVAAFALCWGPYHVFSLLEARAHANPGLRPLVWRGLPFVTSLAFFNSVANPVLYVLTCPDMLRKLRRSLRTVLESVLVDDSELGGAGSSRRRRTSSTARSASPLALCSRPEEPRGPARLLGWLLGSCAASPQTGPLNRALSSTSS

[2] = molecular target: T1, Prostaglandin D2 receptor 2; test: Antagonist activity at human CRTh2 receptor expressed in HEK293 cells assessed as inhibition of PGD2-induced calcium flux by FLIPR assay; assay type: functional, cell-based
[3] = molecular target: T1, Prostaglandin D2 receptor 2; test: Displacement of [3H]-PGD2 from human CRTh2 receptor expressed in HEK293 cells in presence of 0.5% human serum albumin; assay type: cell-based
[4] = molecular target: T2, Prostaglandin D2 receptor (Homo sapiens, UniProt Q13258); test: Displacement of [3H]-PGD2 from human DP1 receptor expressed in CHO cells; assay type: cell-based
T2 sequence (Q13258 whole entry): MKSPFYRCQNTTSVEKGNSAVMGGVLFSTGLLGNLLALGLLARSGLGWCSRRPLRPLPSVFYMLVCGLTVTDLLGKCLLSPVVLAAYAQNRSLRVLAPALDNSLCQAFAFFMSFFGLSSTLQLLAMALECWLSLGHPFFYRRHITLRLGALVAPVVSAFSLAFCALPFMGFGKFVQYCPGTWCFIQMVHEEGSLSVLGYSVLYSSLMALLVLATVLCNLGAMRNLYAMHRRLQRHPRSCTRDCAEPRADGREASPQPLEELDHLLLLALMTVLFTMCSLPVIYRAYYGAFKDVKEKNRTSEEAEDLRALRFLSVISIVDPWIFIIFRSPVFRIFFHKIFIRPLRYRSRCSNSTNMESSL

Thromboxane A2 receptor = molecular target: T3, Thromboxane A2 receptor (Homo sapiens, UniProt P21731); test: Antagonist activity at human TP receptor by FLIPR assay; assay type: functional
T3 sequence (P21731 whole entry): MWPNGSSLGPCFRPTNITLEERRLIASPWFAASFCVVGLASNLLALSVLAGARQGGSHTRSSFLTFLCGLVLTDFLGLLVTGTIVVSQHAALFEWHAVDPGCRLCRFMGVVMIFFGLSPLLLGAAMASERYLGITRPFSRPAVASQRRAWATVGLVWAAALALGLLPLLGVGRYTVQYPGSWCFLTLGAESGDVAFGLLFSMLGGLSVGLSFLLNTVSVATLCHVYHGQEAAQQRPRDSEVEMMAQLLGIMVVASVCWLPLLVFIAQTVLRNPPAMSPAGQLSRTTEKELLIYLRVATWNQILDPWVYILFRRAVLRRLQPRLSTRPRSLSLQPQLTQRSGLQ

[5] = Lipophilicity, log D of the compound at pH 7.4; assay type: physicochemical; settings: buffer
[6] = Solubility of the compound in 0.1 M HCl; assay type: physicochemical; settings: buffer
[7] = Solubility of the compound in phosphate buffer at pH 7; assay type: physicochemical
[8] = Solubility of the compound in Tris buffer at pH 9; assay type: physicochemical
[9] = Stability of the compound in simulated gastric fluid assessed as compound remaining after 1 hr; assay type: physicochemical; settings: read-out: Stability
In short: (§1)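 Compound incubated in simulated gastric fluid for 1 h or simulated intestinal fluid for 4 h; unchanged parent recovered quantified by LC-MS, expressed as % parent remaining.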

[10] = Stability of the compound in simulated intestinal fluid assessed as compound remaining after 4 hrs; assay type: physicochemical; settings: read-out: Stability; in short: as §1
[11] = Metabolic stability of the compound in human plasma assessed as compound remaining after 4 hrs; assay type: ADME, cell-free; settings: read-out: Stability
[12] = Intrinsic clearance in rat liver microsomes assessed per mg protein; assay type: ADME, Microsome; settings: read-out: CLH
[13] = Intrinsic clearance in human liver microsomes assessed per mg protein; assay type: ADME, Microsome; settings: read-out: CLH
[14] = Intrinsic clearance in rat hepatocytes assessed per 10^6 cells; assay type: ADME, cell-based, Hepatocyte; settings: read-out: CLH
Cytochrome P450 2D6 = Cytochrome P450 2D6 (Homo sapiens, UniProt P10635); test: Inhibition of CYP2D6; assay type: ADME
Sequence of Cytochrome P450 2D6 (P10635 whole entry): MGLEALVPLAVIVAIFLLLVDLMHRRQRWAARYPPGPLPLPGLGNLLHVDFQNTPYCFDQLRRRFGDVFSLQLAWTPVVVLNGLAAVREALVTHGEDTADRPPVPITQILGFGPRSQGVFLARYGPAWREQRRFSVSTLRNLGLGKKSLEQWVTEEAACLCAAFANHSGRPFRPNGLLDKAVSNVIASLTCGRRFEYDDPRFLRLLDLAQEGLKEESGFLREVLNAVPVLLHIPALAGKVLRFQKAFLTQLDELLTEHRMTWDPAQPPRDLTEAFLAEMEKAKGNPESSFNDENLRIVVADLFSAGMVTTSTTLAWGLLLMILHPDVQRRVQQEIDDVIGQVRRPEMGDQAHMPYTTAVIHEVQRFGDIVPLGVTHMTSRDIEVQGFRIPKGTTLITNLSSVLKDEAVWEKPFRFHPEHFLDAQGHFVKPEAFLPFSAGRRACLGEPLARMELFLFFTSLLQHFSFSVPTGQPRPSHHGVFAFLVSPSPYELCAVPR

Cytochrome P450 3A4 [15] = molecular target: T4, Cytochrome P450 3A4 (Homo sapiens, UniProt P08684); test: Inhibition of CYP3A4 using midazolam as substrate; assay type: ADME
T4 sequence (P08684 whole entry): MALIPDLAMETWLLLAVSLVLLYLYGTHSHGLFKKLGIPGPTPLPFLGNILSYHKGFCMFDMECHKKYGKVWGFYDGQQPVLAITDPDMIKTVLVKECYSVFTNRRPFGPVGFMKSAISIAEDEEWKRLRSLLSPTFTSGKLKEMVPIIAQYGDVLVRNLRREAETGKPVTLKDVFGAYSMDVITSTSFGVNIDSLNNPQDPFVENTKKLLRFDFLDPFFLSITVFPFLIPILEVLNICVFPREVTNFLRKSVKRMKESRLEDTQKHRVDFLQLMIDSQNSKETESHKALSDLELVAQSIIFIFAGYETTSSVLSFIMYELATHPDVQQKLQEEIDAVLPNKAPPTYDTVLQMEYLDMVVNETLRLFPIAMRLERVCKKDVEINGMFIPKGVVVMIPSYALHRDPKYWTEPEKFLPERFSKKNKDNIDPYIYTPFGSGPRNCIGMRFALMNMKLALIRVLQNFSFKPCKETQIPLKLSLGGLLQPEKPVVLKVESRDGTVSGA

Cytochrome P450 3A4 [16] = molecular target: T4, Cytochrome P450 3A4; test: Inhibition of CYP3A4 using testosterone as substrate; assay type: ADME
Cytochrome P450 2C9 = Cytochrome P450 2C9 (Homo sapiens, UniProt P11712); test: Inhibition of CYP2C9; assay type: ADME
Sequence of Cytochrome P450 2C9 (P11712 whole entry): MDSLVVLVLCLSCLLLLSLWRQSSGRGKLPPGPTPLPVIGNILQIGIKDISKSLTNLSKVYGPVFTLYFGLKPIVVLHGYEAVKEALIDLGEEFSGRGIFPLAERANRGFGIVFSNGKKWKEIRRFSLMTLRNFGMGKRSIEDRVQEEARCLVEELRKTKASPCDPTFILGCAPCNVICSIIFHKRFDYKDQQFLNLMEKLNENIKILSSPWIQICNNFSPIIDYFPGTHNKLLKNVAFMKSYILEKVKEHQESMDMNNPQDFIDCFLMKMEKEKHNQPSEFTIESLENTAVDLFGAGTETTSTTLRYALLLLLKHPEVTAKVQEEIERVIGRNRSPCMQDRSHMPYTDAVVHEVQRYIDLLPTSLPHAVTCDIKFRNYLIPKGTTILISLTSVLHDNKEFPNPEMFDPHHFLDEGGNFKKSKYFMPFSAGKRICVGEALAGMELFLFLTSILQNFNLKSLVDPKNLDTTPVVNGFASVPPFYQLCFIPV

[17] = AUC in Wistar rat at 10 mg/kg, po; assay type: ADME, organism-based; parameters: dose 10 mg/kg, route oral; settings: plasma
In short: (§2)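 Male Wistar rats, 3 animals per experiment; intravenous dose 1 mg/kg and oral dose 10 mg/kg, each given as a solution.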

[18] = Clearance in Wistar rat at 1 mg/kg, iv and 10 mg/kg, po; assay type: ADME, organism-based; settings: in vivo; in short: as §2
[19] = Volume of distribution at steady state in Wistar rat at 1 mg/kg, iv and 10 mg/kg, po; assay type: ADME, organism-based; settings: in vivo, read-out: Vdss; in short: as §2
[20] = Half life in Wistar rat at 1 mg/kg, iv and 10 mg/kg, po; assay type: ADME, organism-based; settings: in vivo; in short: as §2
[21] = Oral bioavailability in Wistar rat at 10 mg/kg; assay type: ADME, organism-based; settings: in vivo; in short: as §2

IC50 [1] [µM]	IC50 [2] [µM]	IC50 [3] [µM]	IC50 [4] [µM]	IC50 (Thromboxane A2 receptor) [µM]	logD [5]	solubility [6] [µg/mL]	solubility [7] [µg/mL]	solubility [8] [µg/mL]	remaining at 1 h [9] [%]	remaining at 4 h [10] [%]	remaining at 4 h [11] [%]	microsomal CLint [12] [µL/min/mg]	hepatocyte CLint [14] [µL/min/1e6 cells]	IC50 (Cytochrome P450 2D6) [µM]	IC50 (Cytochrome P450 3A4 [15]) [µM]	IC50 (Cytochrome P450 3A4 [16]) [µM]	IC50 (Cytochrome P450 2C9) [µM]	AUC [17] [ng·h/mL]	clearance [18] [mL/min/kg]	Structure (SMILES)	further results
0.002	0.005	0.014	> 10	> 25	-0.8	484 (≈ 1250 µM)	399 (≈ 1030 µM)	583 (≈ 1500 µM)	95	100	100	60	20	> 50	10	15	> 50	919	36	COc1ccc(C(C)=O)cc1CSc1nc2cc(F)ccc2n1CC(=O)O	microsomal CLint [13]: 13 µL/min/mg; Vd [19]: 1.2 L/kg; half-life [20]: 0.9 h; bioavailability [21]: 19%
0.008	0.025	0.002	> 10	> 25	-1.1	575 (≈ 1550 µM)	602 (≈ 1630 µM)	583 (≈ 1570 µM)	92	100	100	17	10	> 50	37	> 50	24	2360	20	COc1ccc(C(C)=O)cc1CSc1nc2ccccc2n1CC(=O)O	Vd [19]: 1.1 L/kg; half-life [20]: 2.5 h; bioavailability [21]: 27%

Source: ChEMBL document CHEMBL2046289, “Novel 2-(2-(benzylthio)-1H-benzo[d]imidazol-1-yl)acetic acids: discovery and hit-to-lead evolution of a selective CRTh2 receptor antagonist chemotype” (Bioorg Med Chem Lett, 2012)
